High-throughput results (PubChem BioAssay)
SR-BI DiI-HDL act: activators of SR-BI mediated DiI-HDL uptake, primary screen, ldlA[mSR-BI] CHO cells, DiI fluorescence; 0.096% of 320,000 active; 3 h; 100 = double the neutral-control signal; activation, % at 12.5 µM;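 active = mean replicate activation of at least 60% and every replicate at or above 60%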
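Test system: SR-BI-overexpressing, LDLR-lacking CHO cells. Measured by: DiI fluorescence, bottom read. Medium: Ham's F12 with 0.5% BSA, HEPES 25 mM, pH 7.4. Timing: 3 h uptake period with compound, 37 °C.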
Vif imaging: HIV Vif self-association inhibitors, primary screen, imaging, HEK293T, single point; HEK293T cells, Vif self-association by quenched fluorescence, 24 h; 0.35% of 340,000 active; inhibition, % at 7.49 µM; AID 602346, 2012; in the data active = inhibition above about 50%, passing the limit was not always enough
SR-BI DiI inh: inhibitors of SR-BI mediated HDL lipid uptake, primary screen, ldlA[mSR-BI] cells, fluorescence, single point. Scavenger receptor class B member 1 (Mus musculus), Q61009. ldlA[mSR-BI] CHO cells, DiI-HDL uptake fluorescence, 3 h. inhibition, % at 12.5 µM. 0.96% of 320,000 active. AID 488896, 2010;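 active = mean replicate inhibition of at least 70% and a set share of replicates each scoring 70 or more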
Target sequence (Q61009 whole entry, looked up): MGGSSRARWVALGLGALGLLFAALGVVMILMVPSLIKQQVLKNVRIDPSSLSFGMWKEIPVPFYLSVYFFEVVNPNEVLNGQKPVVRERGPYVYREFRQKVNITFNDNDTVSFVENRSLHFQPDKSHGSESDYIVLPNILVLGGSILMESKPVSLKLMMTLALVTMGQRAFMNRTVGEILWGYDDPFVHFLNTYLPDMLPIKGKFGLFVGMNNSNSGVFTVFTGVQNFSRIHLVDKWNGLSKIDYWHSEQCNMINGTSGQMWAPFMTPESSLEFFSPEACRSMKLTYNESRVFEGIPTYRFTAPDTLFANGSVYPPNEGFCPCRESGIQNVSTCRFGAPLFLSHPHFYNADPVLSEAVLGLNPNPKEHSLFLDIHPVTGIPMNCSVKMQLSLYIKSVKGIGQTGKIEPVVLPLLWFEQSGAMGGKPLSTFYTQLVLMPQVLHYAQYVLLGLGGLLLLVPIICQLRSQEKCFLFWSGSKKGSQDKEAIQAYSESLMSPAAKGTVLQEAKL
SMARCA2 act: SMARCA2 (BRM) function activators, primary screen, cell-based, luminescence, high throughput; MG213 cells, MMTV-luciferase reporter, dexamethasone, overnight; activation, % at 9.1 µM; 1% of 370,000 active; AID 652017, 2013; in the data active = activation above about 7.8%
TAG inh: inhibitors of triacylglycerol accumulation, primary screen, cell-based, uHTS, fluorescence, H9c2; H9c2 cells, Nile Red lipid (TAG) fluorescence; cells loaded with 200 µM oleic acid; inhibition, % at 12.5 µM; 0.66% of 230,000 active; AID 651582, 2012;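 active = pattern-corrected inhibition of lipid staining of at least 50% with the nuclear-stain viability signal not falling by more than 50%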
Each line names hits and unclear results; the compound was inactive in the other large screens. Most compounds without a hit are left out; they make up all but 2.5% or so of the library.

O=C1c2ccc3c4c(ccc(c24)C(=O)N1CCCCO)C(=O)N(CCCCO)C3=O	TAG inh 73.1
O=C(NCCc1ccccc1)c1cccc2c(-c3cccnc3)coc12	none (no result: SR-BI DiI-HDL act, SR-BI DiI inh)
CC1CCN(c2ccccc2NC(=O)c2ccc(C#N)cc2F)CC1	SR-BI DiI inh 77 (no result: TAG inh)
CCOC(=O)c1sc(NN=C(C(=O)OC)C(=O)OC)c(C(=O)OCC)c1C	SR-BI DiI inh 74.2 (no result: TAG inh)
C[C@H](CO)N1C[C@H](C)[C@@H](CN(C)C(=O)Nc2ccc(C(F)(F)F)cc2)Oc2c(NC(=O)CCC(F)(F)F)cccc2C1=O	SR-BI DiI inh 76.4
Cc1cc(C)c2nc(N3C(=O)C(O)=C(C(=O)c4ccco4)C3c3ccco3)sc2c1 (stereo unspecified)	none (no result: TAG inh)
Cc1noc(C)c1C(=O)NNc1ccc(C(C)C)cc1	none
COC(=O)[C@]12C[C@H](CC(=O)N3CCCCC3)C(=O)N(CCc3ccc(OC)c(OC)c3)C1=C[C@H](C(C)(C)C)O[C@@H]2C	none (no result: SR-BI DiI-HDL act, Vif imaging, SR-BI DiI inh, TAG inh)
CC(C)C(=O)Nc1ccc(C(=O)NNC(=S)NC(=O)c2ccco2)cc1	none (no result: SR-BI DiI-HDL act, SR-BI DiI inh)
CCC(=O)N1CCN(c2ccc(NC(=O)c3cc4ccccc4o3)cc2Cl)CC1	SR-BI DiI inh 79
COc1ccc(NC(=O)Nc2ccc3c(c2)C(=O)N([C@H](C)CO)C[C@H](C)[C@H](CN(C)C)OCCCC[C@@H](C)O3)cc1	none (no result: SR-BI DiI-HDL act, Vif imaging, SR-BI DiI inh, TAG inh)
COc1ccc(C2C(C#N)=C(N)Oc3cc(O)ccc32)cc1C (stereo unspecified)	SR-BI DiI inh 81 (no result: TAG inh)
O=C(N[C@H](C(=O)N1CCC[C@H]1C(=O)NC1CCCC1)C1CCCCC1)c1ccccc1	none (no result: SR-BI DiI-HDL act, Vif imaging, SR-BI DiI inh, TAG inh)
O=C(COC(=O)c1ccccc1Br)NCC1CCCO1 (stereo unspecified)	none
Cc1cccc(NC(=O)CCS(=O)(=O)c2cccc3nsnc23)c1C	SR-BI DiI-HDL act 70
CS(=O)(=O)c1ccc(S(=O)(=O)NCC2CCN(C(=O)C(=O)c3cc4ccccc4o3)CC2)cc1	none (no result: SR-BI DiI-HDL act, Vif imaging, SR-BI DiI inh, TAG inh)
CCOc1ccccc1C(=O)Nc1cc(Cl)ccc1O	SR-BI DiI inh 86.0
O=C(Nc1nc2c(s1)CCCC2)c1cc(-c2ccncc2)nc2ccccc12	SR-BI DiI inh 76 (no result: TAG inh)
O=C(CCCCn1ccc(=O)[nH]c1=O)Nc1ccc(O)c(C(=O)O)c1	Vif imaging 78.1
